As a reminder, the CL/F is clearance divided by bioavailability, as obtained after extravascular dosing. In general, AUC(0-inf) refers to total exposure, with the tail of the curve extrapolated. Higher therefore signals high exposure. For orientation: Cmax means the maximum level reached in the sampled fluid or tissue. A word on the Tmax: it is the time at which the peak concentration occurs. What is called AUC is the area under the concentration-time curve, a measure of exposure. Higher therefore signals high exposure. Broadly, the bioavailability is dose-corrected exposure relative to a reference, in per cent. Lower therefore signals little systemic uptake.

Activity calls are given as the source filed them. The rule behind the calls is not given here.

Series [1] is described as follows: Apparent clearance in type 2 diabetic mellitus human at 1080 mg, po administered as single dose. In kind it is ADME, organism-based. The note with it: in vivo. The method in brief: (§1)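 Type 2 diabetic subjects each received a single oral dose. Plasma drug levels were followed over time. Parameters were derived by noncompartmental analysis and reported as geometric means with CV%. CL/F is apparent total clearance and Vz/F is apparent terminal-phase volume.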

The nature of series [2]: Half life in type 2 diabetic mellitus human at 1080 mg, po administered as single dose. Particulars: in vivo. In kind it is ADME, organism-based. The method in brief: as §1
Series [3] is described as follows: Half life in type 2 diabetic mellitus human at 270 mg, po administered as single dose. In kind it is ADME, organism-based. Particulars: in vivo. The method, boiled down:
as §1

Series [4] is described as follows: AUC ( 0 to infinity) in type 2 diabetic mellitus human at 270 mg, po administered as single dose. It counts as ADME, organism-based. Details: time infinity, route oral, dose 270 mg. Particulars: in vivo. The method in brief: as §1
Series [5] is described as follows: Drug metabolism in dog hepatocytes assessed as demethylation by LC-MS/MS analysis. It counts as ADME, cell-based, Canis lupus familiaris, Hepatocyte.
The nature of series [6]: Drug metabolism in rat hepatocytes assessed as demethylation by LC-MS/MS analysis. In kind it is ADME, cell-based, Hepatocyte.
Series [7] is described as follows: Cmax in type 2 diabetic mellitus human at 540 mg, po administered as single dose. In kind it is ADME, organism-based. Particulars: in vivo. Details: route oral, dose 540 mg. The method in brief:
as §1

Series [8] is described as follows: Drug metabolism in mouse hepatocytes assessed as demethylation by LC-MS/MS analysis. It counts as ADME, cell-based, Hepatocyte.
Series [9] can be described thus: Apparent clearance in type 2 diabetic mellitus human at 270 mg, po administered as single dose. In kind it is ADME, organism-based. Particulars: in vivo. The method, boiled down:
as §1

Series [10] is described as follows: Tmax in type 2 diabetic mellitus human at 270 mg, po administered as single dose. It counts as ADME, organism-based. Particulars: in vivo. The method, boiled down:
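Single oral dose given to type 2 diabetic subjects; plasma drug levels followed over time. Cmax, Tmax, terminal half-life, AUC(0−∞), CL/F and Vz/F obtained by noncompartmental analysis and reported as geometric means with CV%.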

The nature of series [11]: AUC ( 0 to infinity) in type 2 diabetic mellitus human at 1080 mg, po administered as single dose. It counts as ADME, organism-based. Details: time infinity, route oral, dose 1080 mg. Particulars: in vivo. The method, boiled down:
as §1

A short description of series [12]: Apparent volume of distribution in type 2 diabetic mellitus human at 540 mg, po administered as single dose. It counts as ADME, organism-based. The note with it: in vivo, read-out: Vz/F. The method, boiled down: as §1
Series [13] can be described thus: Drug distribution in C57BL/6 mouse colon at 3 microg/kg, iv administered as single dose observed at 20 to 40 mins by LC-MS/MS analysis. In kind it is ADME, organism-based. The note with it: in vivo, 0.003 mg/kg, time 20-40 min, dose 3 µg/kg. The method in brief:
(§2)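 Tracer microdose study in fed male C57BL/6 mice: single 3 μg/kg IV dose in 25% HP-BCD. Mice were killed by cervical dislocation, and spleen, ascending colon, skeletal muscle and plasma were sampled at 20 and 40 min.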

A short description of series [14]: Drug distribution in C57BL/6 mouse spleen at 3 microg/kg, iv administered as single dose observed at 20 to 40 mins by LC-MS/MS analysis. It counts as ADME, organism-based. Particulars: in vivo, 0.003 mg/kg, time 20-40 min, dose 3 µg/kg. The method, boiled down: as §2
Series [15] can be described thus: Drug distribution in C57BL/6 mouse skeletal muscle at 3 microg/kg, iv administered as single dose observed at 20 to 40 mins by LC-MS/MS analysis. It counts as ADME, organism-based, Skeletal muscle tissue. Particulars: in vivo, 0.003 mg/kg, time 20-40 min, dose 3 µg/kg. The method, boiled down:
as §2

Series [16] is described as follows: AUC in hyperglycemic Balb/c mouse plasma at 3.67 mg/kg measured upto 60 mins. Details: dose 3.67 mg/kg, time <=60. It counts as ADME, organism-based.
A short description of series [17]: Drug metabolism in mouse hepatocytes assessed as O-dealkylation by measuring 4-((2,3-dihydrospiro[indene-1,4'-piperidine]-1'-yl)methyl)benzoic acid metabolite formation by LC-MS/MS analysis. It counts as ADME, cell-based, Hepatocyte.
A short description of series [18]: Elimination half-life in rat plasma at 10 mg/kg, po or 3 mg/kg, iv by LC/MS/MS analysis. The note with it: read-out: beta t1/2 (converted).
Series [19] is described as follows: Oral bioavailability in rat at 10 mg/kg by LC/MS/MS analysis. It counts as ADME, organism-based. Particulars: in vivo. The method in brief:
(§3)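 Mice, rats and beagle dogs dosed; blood drawn at set times into EDTA, processed to plasma and assayed by LC/MS/MS. Parameters (clearance, Vdss, terminal half-life, Cmax, Tmax, oral bioavailability) derived by noncompartmental analysis.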

The nature of series [20]: Cmax in dog plasma at 5 mg/kg, po or 1 mg/kg, iv by LC/MS/MS analysis. It counts as ADME, organism-based, Canis lupus familiaris. Details: dose 5 mg/kg. The method in brief: (§4)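 Dosing was oral and intravenous in mice, rats or beagle dogs. Blood was drawn at set time points into EDTA and processed to plasma. Plasma was assayed by LC/MS/MS. Clearance, Cmax and terminal half-life were derived by noncompartmental analysis.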

Series [21] is described as follows: Cmax in mouse plasma at 10 mg/kg, po or 1 mg/kg, iv by LC/MS/MS analysis. Details: dose 10 mg/kg. In kind it is ADME, organism-based. The method in brief: as §4
Series [22] in a line: Drug metabolism in human hepatocytes assessed as O-dealkylation by measuring 4-((2,3-dihydrospiro[indene-1,4'-piperidine]-1'-yl)methyl)benzoic acid metabolite formation by LC-MS/MS analysis. It counts as ADME, cell-based, Hepatocyte.
A short description of series [23]: AUC in hyperglycemic Balb/c mouse plasma at greater than 0.58 mg/kg measured upto 60 mins. It counts as ADME, organism-based. Details: dose 0.58 mg/kg, time <=60.
Series [24] in a line: Clearance in dog plasma at 5 mg/kg, po or 1 mg/kg, iv by LC/MS/MS analysis. In kind it is ADME, organism-based, Canis lupus familiaris. The method, boiled down: as §4
Series [25] is described as follows: Drug metabolism in rat hepatocytes assessed as O-dealkylation by measuring 4-((2,3-dihydrospiro[indene-1,4'-piperidine]-1'-yl)methyl)benzoic acid metabolite formation by LC-MS/MS analysis. It counts as ADME, cell-based, Hepatocyte.
Series [26] is described as follows: Half-life in rat at 10 mg/kg, po or 3 mg/kg, iv by LC/MS/MS analysis. It counts as ADME, organism-based. Particulars: in vivo. The method in brief: as §3
Series [27] concerns the target Free fatty acid receptor 1 (Mus musculus) (UniProt Q76JU9). Briefly: Agonist activity at GPR40 in mouse pancreatic islets assessed as induction of glucose-mediated insulin secretion measured after 90 mins in EBSS buffer by ELISA. The note with it: filed as agonist. Background: An ELISA detects its analyte on a solid surface through an enzyme-linked reagent.
The nature of series [28]: Volume of distribution at steady state in dog at 5 mg/kg, po or 1 mg/kg, iv by LC/MS/MS analysis. In kind it is ADME, organism-based, Canis lupus familiaris. The note with it: in vivo, read-out: Vdss. The method, boiled down:
as §3

A short description of series [29]: Cmax in rat plasma at 10 mg/kg, po or 3 mg/kg, iv by LC/MS/MS analysis. It counts as ADME, organism-based. Details: dose 10 mg/kg. The method, boiled down: as §4
Series [30] is described as follows: Clearance in rat plasma at 10 mg/kg, po or 3 mg/kg, iv by LC/MS/MS analysis. It counts as ADME, organism-based. The method in brief:
as §4

Series [31] is described as follows: Tmax in mouse at 10 mg/kg, po or 1 mg/kg, iv by LC/MS/MS analysis. In kind it is ADME, organism-based. Particulars: in vivo. The method, boiled down: as §3
Series [32] in a line: Tmax in dog at 5 mg/kg, po or 1 mg/kg, iv by LC/MS/MS analysis. It counts as ADME, organism-based, Canis lupus familiaris. Particulars: in vivo. The method, boiled down:
as §3

Series [33] is described as follows: Volume of distribution at steady state in mouse at 10 mg/kg, po or 1 mg/kg, iv by LC/MS/MS analysis. In kind it is ADME, organism-based. Particulars: in vivo, read-out: Vdss. The method in brief: as §3
Series [34] is described as follows: Clearance in mouse plasma at 10 mg/kg, po or 1 mg/kg, iv by LC/MS/MS analysis. It counts as ADME, organism-based. The method, boiled down:
as §4

Series [35] can be described thus: Tmax in rat at 10 mg/kg, po or 3 mg/kg, iv by LC/MS/MS analysis. Particulars: in vivo. It counts as ADME, organism-based. The method, boiled down: as §3
Series [36] can be described thus: Elimination half-life in dog plasma at 5 mg/kg, po or 1 mg/kg, iv by LC/MS/MS analysis. It counts as ADME, organism-based, Canis lupus familiaris. The method, boiled down: as §4
Series [37] can be described thus: Drug metabolism in rat hepatocytes assessed as oxidation by LC-MS/MS analysis. In kind it is ADME, cell-based, Hepatocyte.
Series [38] can be described thus: Drug metabolism in dog hepatocytes assessed as oxidation by LC-MS/MS analysis. It counts as ADME, cell-based, Canis lupus familiaris, Hepatocyte.
The nature of series [39]: Drug metabolism in dog urine assessed as N-dealkylation by LC-MS/MS analysis. It counts as ADME, tissue-based, Canis lupus familiaris.

Sequence of Free fatty acid receptor 1 (Mus musculus) (Q76JU9 whole entry): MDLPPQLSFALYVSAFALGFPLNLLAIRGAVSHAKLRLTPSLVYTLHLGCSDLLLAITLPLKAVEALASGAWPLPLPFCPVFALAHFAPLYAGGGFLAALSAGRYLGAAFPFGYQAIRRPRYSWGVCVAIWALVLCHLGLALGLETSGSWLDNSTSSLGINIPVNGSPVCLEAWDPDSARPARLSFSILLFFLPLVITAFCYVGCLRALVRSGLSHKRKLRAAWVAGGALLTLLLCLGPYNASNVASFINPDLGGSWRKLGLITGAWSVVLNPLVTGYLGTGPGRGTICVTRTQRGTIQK

With `CC#C[C@@H](CC(=O)O)c1ccc(OCc2ccc(CN3CCCc4cccc(OC)c43)s2)cc1`, the CL/F in [1] is 185 mL/min; in series [9] it was 232 mL/min. The half-life is 22.4 h in series [2] and 12.1 h in series [3]. The AUC(0-inf) turned out to be 19400 ng·h/mL in series [4] and 97300 ng·h/mL in series [11]. Besides, the Drug metabolism result in series [5], in series [6] and in [8] was “Metabolite_Detected” throughout. In [7], the peak level (Cmax) was 3780 ng/mL. For the same molecule, the Tmax in [10] turned out to be 2.75 h. Also, the Vd/F in [12] worked out at 273 L.

Consider `CC#C[C@@H](CC(=O)O)c1ccc(OCc2ccc(CN3CCC4(C=Cc5ccccc54)CC3)s2)cc1`, for which the Drug uptake result in series [13], in [14] and in series [15] was “Active” each time. Besides, the AUC at 1 h in [16] is 1060 ng·h/mL.

As to `CC#C[C@@H](CC(=O)O)c1ccc(OCc2ccc(CN3CCC4(C=Cc5ccccc54)CC3)cc2)cc1` [LY2881835], the Drug metabolism entry in [17], in series [22] and in series [25] was “Metabolite_Detected” in each case. Also, the figures for the half-life in series [18], in series [26] and in series [36] were 2 h, 2.1 h and 5.05 h, respectively. The same molecule yielded a bioavailability in series [19] of 71%. In addition, the Cmax is 2860 ng/mL in series [20], 1100 ng/mL in series [21] and 11200 ng/mL in series [29]. Further, the AUC at 1 h in series [23] came to 218 ng·h/mL. Moreover, the clearance was 4.9 mL/min/kg in [24], 11.6 mL/min/kg in [30] and 20.4 mL/min/kg in [34]. In [27], the result was Active. Also, the values for the Vd in series [28] and in [33] were 0.8 L/kg and 1.4 L/kg, respectively. In addition, the results for the Tmax in [31], in series [32] and in [35] were 0.5 h, 3 h and 0.25 h, respectively.

As for `CC#C[C@@H](CC(=O)O)c1ccc(OCc2ccc(CN3CCC4(CCc5ccccc54)CC3)s2)cc1`, the Drug metabolism entry in [37], in [38] and in [39] was “Metabolite_Detected” in each case.

These data come from ChEMBL document CHEMBL4765234 (J Med Chem, 2016).
